Measurements reported in ChEMBL document CHEMBL4665795, “Synthesis and Evaluation of 4-Hydroxycoumarin Imines as Inhibitors of Class II Myosins” (J Med Chem, 2020).
The source made the active and inactive calls. No cut-off for these calls is given here.

What was measured:
[1] = Inhibition of actin-activated rabbit skeletal muscle myosin 2 assessed as phosphate level incubated for 6 to 24 mins by spectrophotometric method; design: species or system Oryctolagus cuniculus
Summary of the method: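 Actin-activated ATPase run at 30 °C in assay buffer with 32 µM actin and 2 mM ATP. Phosphate production followed over time by absorbance in stopped-time format. IC50 from four-parameter logistic fit. N is the number of fully independent titrations.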

Mus musculus [2] = organism: Mus musculus; test: Inhibition of C57Bl6 mouse […] assessed as reduction in action potential in mouse diaphragm at 100 uM
Mus musculus [3] = organism: Mus musculus; test: Inhibition of C57Bl6 mouse skeletal muscle myosin assessed as inhibition of phrenic nerve stimulation-induced contraction in mouse diaphragm at 100 uM relative to control
Summary of the method: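 Mouse phrenic nerve-hemidiaphragm preparation used ex vivo. Muscle contraction evoked by phrenic nerve stimulation, recorded with and without compound.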

[4] = Selectivity ratio of IC50 for actin-activated bovine heart muscle myosin 2 to IC50 for actin-activated rabbit skeletal muscle myosin 2
[5] = Inhibition of rabbit skeletal muscle myosin 2 assessed as reduction in actin-sliding velocity incubated for 1 min by inverted microscopic analysis; design: species or system Oryctolagus cuniculus
Summary of the method: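 In vitro motility assay at 30 °C with skeletal myosin loaded at 100 µg mL-1 on a coverslip. Fluorescent actin filament sliding velocity recorded across compound concentrations. IC50 obtained by curve fit.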

[6] = Kinetic solubility in pH 7.4 PBS incubated for 1 hr; assay type: physicochemical; conditions: for Kinetic_solubility: buffer, pH 7.4, 1 h
HL-60 = test: Cytotoxicity against human HL-60 cells assessed as reduction in cell viability incubated for 48 hrs by hemocytometer based trypan-blue exclusion assay; conditions: HL-60, 48 h
[7] = Half life in pH 7.4 PBS at 100 uM by UV-VIS spectroscopic method; assay type: physicochemical
[8] = Competitive binding affinity to skeletal myosin S1 (unknown origin) assessed as reduction in Blebbistatin-induced fluorescence intensity incubated for 1 hr by fluorescence based assay; design: species or system Homo sapiens
[9] = Inhibition of actin-activated rabbit skeletal muscle myosin 2; design: species or system Oryctolagus cuniculus
[10] = Binding affinity to skeletal myosin S1 (unknown origin) assessed as fluorescence intensity in presence of ATP; design: species or system Homo sapiens
Summary of the method: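 Skeletal myosin S1 binding read by fluorescence of 2 µM blebbistatin probe (λex 440 nm, em 560 nm) in assay buffer with 1 mM ATP at 22-25 °C. Signal without S1 was subtracted and normalised to Fmax. Direct Kd came from S1 titration fit to a quadratic single-site equation. Competition used 1 µM S1 and 1 hr incubation with analog; IC50 from a four-parameter fit was converted to Ki. N = 1.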

CC/C(=N\Cc1ccccc1)c1c(O)c2ccccc2oc1=O
IC50 [1]: ≥ 100 µM

C/C(=N\CC(C)C)c1c(O)c2ccccc2[nH]c1=O
inhibition (Mus musculus [2]): Active | inhibition (Mus musculus [3]): 71% | IC50 [1]: ≥ 100 µM

CCC/N=C(\C)c1c(O)c2ccccc2[nH]c1=O
inhibition (Mus musculus [3]): 41% | IC50 [1]: ≥ 100 µM

CCCCC/N=C(\C)c1c(O)c2ccccc2oc1=O
Ratio IC50 [4]: 3.3 | IC50 [1]: 2 µM

CCCC/N=C(\C)c1c(O)c2ccccc2oc1=O
IC50 [5]: 2.8 µM | inhibition (Mus musculus [2]): inactive | inhibition (Mus musculus [3]): 96% | Kinetic_solubility [6]: 607 µM | Ratio IC50 [4]: 2.8 | IC50 [1]: 2.1 µM

C/C(=N\OCc1ccccc1)c1c(O)c2ccccc2oc1=O
IC50 [1]: ≥ 100 µM

CCCC/N=C(\C)c1c(O)c2ccccc2n(C)c1=O
IC50 [1]: ≥ 100 µM

CCCCC/N=C(\C)c1c(O)c2cc([N+](=O)[O-])ccc2oc1=O
IC50 [1]: ≥ 100 µM

C/C(=N\Cc1ccccc1)c1c(O)c2cc([N+](=O)[O-])ccc2oc1=O
IC50 [1]: ≥ 100 µM

C/C(=N\Cc1cccnc1)c1c(O)c2ccccc2oc1=O
Ratio IC50 [4]: 5.6 | IC50 [1]: 3 µM

CCC/C(=N\Cc1ccccc1)c1c(O)c2ccccc2oc1=O
IC50 [1]: ≥ 100 µM

C/C(=N\CC(C)C)c1c(O)c2ccccc2oc1=O
inhibition (Mus musculus [3]): 22% | Ratio IC50 [4]: < 0.34 | IC50 [1]: ≥ 100 µM

C/C(=N\Cc1ccccn1)c1c(O)c2ccccc2oc1=O
inhibition (Mus musculus [2]): Active | inhibition (Mus musculus [3]): 86% | Ratio IC50 [4]: 3.2 | IC50 [1]: 6.8 µM

C/C(=N\Cc1ccccc1C)c1c(O)c2ccccc2oc1=O
IC50 [1]: ≥ 100 µM

C/C(=N\CCO)c1c(O)c2ccccc2[nH]c1=O
inhibition (Mus musculus [2]): Active | inhibition (Mus musculus [3]): 94% | IC50 [1]: ≥ 100 µM

CCC(C)/N=C(\C)c1c(O)c2ccccc2[nH]c1=O (configuration not stated)
inhibition (Mus musculus [2]): Active | inhibition (Mus musculus [3]): 98% | IC50 [1]: ≥ 100 µM

C/C(=N\Nc1ccccc1)c1c(O)c2ccccc2oc1=O
Ratio IC50 [4]: 13.5 | IC50 [1]: 2 µM

C/C(=N\Cc1cccc(C)c1)c1c(O)c2ccccc2oc1=O
Ratio IC50 [4]: 0.5 | IC50 [1]: 10 µM

CCCCCC/N=C(\C)c1c(O)c2ccccc2oc1=O
Ratio IC50 [4]: 2.4 | IC50 [1]: 1.2 µM

CC(=N)c1c(O)c2ccccc2oc1=O
inhibition (Mus musculus [2]): Active | inhibition (Mus musculus [3]): 73% | IC50 [1]: ≥ 100 µM

CCC(C)/N=C(\C)c1c(O)c2ccccc2oc1=O (configuration not stated)
inhibition (Mus musculus [3]): 21% | IC50 [1]: ≥ 100 µM

C/C(=N\C(C)C)c1c(O)c2ccccc2oc1=O
inhibition (Mus musculus [2]): Active | inhibition (Mus musculus [3]): 94% | IC50 [1]: ≥ 100 µM

C/N=C(\C)c1c(O)c2ccccc2oc1=O
inhibition (Mus musculus [2]): Active | inhibition (Mus musculus [3]): 80% | IC50 [1]: ≥ 100 µM | IC50 (HL-60): 408 µM

C/C(=N\Cc1ccncc1)c1c(O)c2ccccc2oc1=O
inhibition (Mus musculus [2]): inactive | inhibition (Mus musculus [3]): 98% | solubility kinetic at 1 h ([6]; PBS, pH 7.4, read-out: Kinetic_solubility): > 400 µM | Ratio IC50 [4]: > 12 | IC50 [1]: 8.5 µM | half-life at 100 µM [7]: 84 h

C/C(=N\Cc1ccccc1)c1c(O)c2ccccc2[nH]c1=O
inhibition (Mus musculus [3]): 16% | IC50 [1]: ≥ 100 µM

C/C(=N\C(C)C)c1c(O)c2ccccc2[nH]c1=O
inhibition (Mus musculus [3]): 18% | IC50 [1]: ≥ 100 µM

C/C(=N\Cc1ccccc1)c1c(O)c2ccccc2oc1=O
Kinetic_solubility [6]: 103 µM | Ratio IC50 [4]: 9.1 | IC50 [1]: 0.8 µM | IC50 [8]: 5.3 µM | Ki [8]: 0.8 µM | IC50 (HL-60): 801 µM

C/C(=N\CCCO)c1c(O)c2ccccc2oc1=O
inhibition (Mus musculus [2]): Active | inhibition (Mus musculus [3]): 72% | Ratio IC50 [4]: 1.2 | IC50 [1]: 31 µM

C/C(=N\CCO)c1c(O)c2ccccc2oc1=O
inhibition (Mus musculus [2]): Active | inhibition (Mus musculus [3]): 87% | Ratio IC50 [4]: 1 | IC50 [1]: 92 µM | IC50 (HL-60): 590 µM

C/C(=N\CC1CCCCC1)c1c(O)c2ccccc2[nH]c1=O
inhibition (Mus musculus [2]): Active | inhibition (Mus musculus [3]): 72% | IC50 [1]: ≥ 100 µM

CCCCC/N=C(\C)c1c(O)c2ccccc2[nH]c1=O
inhibition (Mus musculus [2]): Active | inhibition (Mus musculus [3]): 99% | IC50 [1]: ≥ 100 µM

C/C(=N\Cc1ccc(C)cc1)c1c(O)c2ccccc2oc1=O
Ratio IC50 [4]: 9.9 | IC50 [1]: 0.8 µM

CC/N=C(\C)c1c(O)c2ccccc2oc1=O
Ratio IC50 [4]: 2.1 | IC50 [1]: 47 µM

Cc1ccc2c(c1)C(=O)[C@]1(O)CCN(c3ccccc3)C1=N2
inhibition (Mus musculus [2]): Active | inhibition (Mus musculus [3]): 99% | IC50 [9]: 0.01 µM | IC50 [1]: 0.5 µM | Kd [10]: 0.4 µM

CCC/N=C(\C)c1c(O)c2ccccc2oc1=O
Ratio IC50 [4]: 1.7 | IC50 [1]: 31 µM

CCCC/N=C(\C)c1c(O)c2ccccc2[nH]c1=O
inhibition (Mus musculus [3]): 48% | IC50 [1]: ≥ 100 µM
